Experimental data as given in the RNAGym collection of RNA variant scans (doi:10.1126/science.aae0568).
Fewer inactive variants are shown than the library holds.

B1: tRNA (parent)
chain: GUUCCGUUGGCGUAAUGGUAACGCGUCUCCCUCCUAAGGAGAAGACUGCGGGUUCGAGUCCCGUACGGAACG

Variants of: B1
Test: yeast fitness relative to wild type (ratio to wild type); higher = fitter; tRNA-Arg(CCU), competitive growth, 37 C, YPD
Summary of the method: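 Gene amplicons from the start population and from each of six end populations were read by 100-nucleotide paired-end sequencing. Those end populations came from pooled Saccharomyces cerevisiae strains carrying tRNA-Arg(CCU) gene variants at the native locus, competed in YPD at 37°C for 24 hours. Fitness relative to wild type was worked out from changes in genotype frequencies. Genotypes needed ≥ 100 starting reads, and estimates < 0.5 were set to 0.5.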
With A36C G50A the yeast fitness was 0.608. C34U G39C C66U showed a yeast fitness of at most 0.5. Variant A36G A70C has a yeast fitness of 1.02. In the case of A36G A70U, the yeast fitness is reported as 0.832. Work on A36G A70G yielded a yeast fitness of 0.914. With C34U A40C G68C the yeast fitness was at most 0.5. For C34U U35G G38A C62U A65C G67A, the yeast fitness was at most 0.5. Work on C34U A42C yielded a yeast fitness of 0.664. C34U A42U showed a yeast fitness of 0.74. U35C C46A A70U gave a yeast fitness of 0.767. C34U C49A G56C C62A A65C gave a yeast fitness of 0.519. Work on U35A A65G yielded a yeast fitness of 0.751. A36G U54A C60G gave a yeast fitness of at most 0.5. U35G A37G C49U gave a yeast fitness of at most 0.5. With A36U A45C C49G the yeast fitness was 0.704. With U35A C60A A65U A70G the yeast fitness was at most 0.5. With A36U C46G A69U the yeast fitness was 0.538. U35G G44A gave a yeast fitness of 0.509. With C34U A40G C55G the yeast fitness was at most 0.5. U35G C62U gave a yeast fitness of 0.7. With U35G C62G the yeast fitness was 0.597. Work on A36G A37U G56C yielded a yeast fitness of at most 0.5. For C34U G39C, the yeast fitness was 0.571. In the case of A36C A42G C61A, the yeast fitness is reported as at most 0.5. With A36C C60U C62U A65C the yeast fitness was at most 0.5. For C34U G39A G48C A65U, the yeast fitness was at most 0.5. Work on C34U G44C U47G A65C C66G yielded a yeast fitness of at most 0.5. For A36C A37C U53G C66U A70C, the yeast fitness was 0.531. C34U A40C A43G showed a yeast fitness of 0.513. With U35A A45C G68U the yeast fitness was at most 0.5. Variant U35A C46A C49G G52A C60U has a yeast fitness of 0.661. In the case of A36G A37U C61G, the yeast fitness is reported as at most 0.5. With U35A A42C C46U C66U G67C the yeast fitness was at most 0.5. Variant C34U C60G A69G has a yeast fitness of at most 0.5. Variant A36G G56A A70G has a yeast fitness of 0.595. In the case of A36C A57U, the yeast fitness is reported as 0.509. U35A A57U U59C gave a yeast fitness of at most 0.5. A36G A57G showed a yeast fitness of 0.985. Variant U35G U64C A69C has a yeast fitness of at most 0.5. In the case of U35C U59A A70C, the yeast fitness is reported as at most 0.5. C34U U54A gave a yeast fitness of at most 0.5. Work on U35A G38C yielded a yeast fitness of 0.527. In the case of U35A A57U C61U, the yeast fitness is reported as at most 0.5. A36U A70U showed a yeast fitness of 0.747. With A36C A42U the yeast fitness was 0.639. With U35A A37G C49A the yeast fitness was at most 0.5. C34U A43G gave a yeast fitness of 0.789. Variant A36U A57C has a yeast fitness of 0.528. A36U A57U gave a yeast fitness of 0.547. A36U A57G gave a yeast fitness of 0.582. In the case of A36U C46A C62G, the yeast fitness is reported as at most 0.5. Variant A36C A45C G48A has a yeast fitness of at most 0.5. Variant A36G G48C C60A has a yeast fitness of at most 0.5. In the case of A36U C49G U54C, the yeast fitness is reported as 0.66. With A36G A45C G52C A69C the yeast fitness was 0.54. Work on C34U G51U U54A C60U A65C yielded a yeast fitness of at most 0.5. For C34U C49U C61U, the yeast fitness was 0.512. A36C U64A gave a yeast fitness of 0.932. With A36C U64C the yeast fitness was 0.824. With C34U A70C the yeast fitness was 0.73. C34U A70G showed a yeast fitness of 0.803. Work on C34U A70U yielded a yeast fitness of 0.662. In the case of U35A U54C C61G, the yeast fitness is reported as 0.645. In the case of U35A A36C C66A, the yeast fitness is reported as at most 0.5. In the case of U35A A45C, the yeast fitness is reported as 0.576. Work on A36C G50C U53C yielded a yeast fitness of at most 0.5. For U35C A37U C46G U54C C61A, the yeast fitness was at most 0.5. With C34U G41A the yeast fitness was 0.606. With U35G A69C the yeast fitness was 0.592. Variant C34U G50C has a yeast fitness of 0.528. Work on U35G A43G yielded a yeast fitness of 0.725. C34U G48A C49G showed a yeast fitness of 0.563. Work on U35A A57U C66G yielded a yeast fitness of at most 0.5. A36G A40G showed a yeast fitness of 1.01. With C34U A40G C46A C49G A65G the yeast fitness was at most 0.5. In the case of U35A C49G C60A, the yeast fitness is reported as at most 0.5. In the case of A36C C55U C66A, the yeast fitness is reported as at most 0.5. In the case of U35C C62U, the yeast fitness is reported as 0.882. C34U G58C C62G G67A gave a yeast fitness of at most 0.5. Variant U35C A45G C62A has a yeast fitness of at most 0.5. C34U A40G U54C A57G showed a yeast fitness of at most 0.5. U35G G51A A65C gave a yeast fitness of 0.622. Variant A36G C60G A70G has a yeast fitness of at most 0.5. C34U G52C A70U showed a yeast fitness of at most 0.5. With A36U A42C C55G C61G the yeast fitness was at most 0.5. A36G G52A C66A A69U gave a yeast fitness of at most 0.5. A36C C61U gave a yeast fitness of 0.581. In the case of A36C C49U G67C, the yeast fitness is reported as 0.532. For U35C A36U G38A C46A U54C, the yeast fitness was at most 0.5. Variant A36C A45U U59A has a yeast fitness of at most 0.5. With A36U A45G the yeast fitness was 0.606. In the case of A36G C55U G68C, the yeast fitness is reported as 0.594. Work on C34U A40G U47C yielded a yeast fitness of at most 0.5. U35A C61G gave a yeast fitness of at most 0.5. For U35A C46G C49U, the yeast fitness was 0.527. With A36C A45C C49U C55G C62A G68A the yeast fitness was at most 0.5. With A36G C61U A69C the yeast fitness was 0.693. In the case of C34U A40G A69U, the yeast fitness is reported as 0.574. With A36G G58A C60U the yeast fitness was at most 0.5. In the case of C34U A40U C61G, the yeast fitness is reported as at most 0.5. U35A C46A C55A A69U showed a yeast fitness of at most 0.5. With A36C A42U A43G G63C the yeast fitness was 0.509. Work on C34U G56A yielded a yeast fitness of 0.798. For U35G A43U C46G U53C A69C, the yeast fitness was at most 0.5. With A36G A40C A42G C61U the yeast fitness was 0.566. U35C G50C U54A showed a yeast fitness of at most 0.5. Work on C34U G39C A69U yielded a yeast fitness of at most 0.5. U35A C60G G63A showed a yeast fitness of 0.503. For A36G C66U A69U, the yeast fitness was 0.76. For A36U C49U G58C C66U, the yeast fitness was at most 0.5. U35A G44A showed a yeast fitness of 0.715. With A36C A37G G56A the yeast fitness was at most 0.5. U35A A42U A43U U59G gave a yeast fitness of 0.541. A36U A45U C46A C66U A69U showed a yeast fitness of at most 0.5. A36G G38C G58C showed a yeast fitness of 0.687. In the case of A36C G38C G50C G51A G63C, the yeast fitness is reported as 0.642. Work on U35C A37C C55A C60G G63C yielded a yeast fitness of at most 0.5. In the case of C34U U59A, the yeast fitness is reported as 0.762. For A36G U47A G67C, the yeast fitness was at most 0.5. In the case of C34U G67A, the yeast fitness is reported as 0.744. For A36U A69U, the yeast fitness was 0.623. In the case of U35G C49A, the yeast fitness is reported as 0.595. With U35C G44A A57U C66G the yeast fitness was at most 0.5. In the case of C34U G51U C60U C62U A65C A69G, the yeast fitness is reported as at most 0.5. For A36C G38A G58A, the yeast fitness was 0.562. Variant U35C G50A C55U has a yeast fitness of at most 0.5. A36C C46U showed a yeast fitness of 0.577. With A36C C46G the yeast fitness was 0.543. A36G G48A C49U gave a yeast fitness of 0.606. A36G C61G A69G gave a yeast fitness of 0.56. Variant C34U A42C A43U has a yeast fitness of at most 0.5. Variant A36G A45C G52C has a yeast fitness of 0.533. A36C G38C G52A gave a yeast fitness of at most 0.5. With A36G C62A the yeast fitness was 0.672. A36G C62G gave a yeast fitness of 0.905. In the case of A36G C62U, the yeast fitness is reported as 1.05. Variant A36U A65G has a yeast fitness of 0.673. Work on A36U C55A yielded a yeast fitness of at most 0.5. In the case of U35C G41C A65C, the yeast fitness is reported as at most 0.5. In the case of A36C G58A, the yeast fitness is reported as 0.618. For A36U A43C G44C G48C, the yeast fitness was at most 0.5. In the case of U35A C46A C49G G52A, the yeast fitness is reported as 0.572. For A36G A45C C66U, the yeast fitness was 0.787. Variant C34U C66U G67A has a yeast fitness of at most 0.5. A36U C61U C66U gave a yeast fitness of 0.582. Variant U35A A57C C62U has a yeast fitness of at most 0.5. For U35C A42C U64A, the yeast fitness was at most 0.5. Work on U35G U53G yielded a yeast fitness of 0.592. Variant A36G A69G has a yeast fitness of 0.932. A36G C61U U64C C66U gave a yeast fitness of at most 0.5. Variant A36C U53A has a yeast fitness of 0.643. With U35C C66U the yeast fitness was 0.781. With U35C C66G the yeast fitness was 0.657. U35A G58A G67C showed a yeast fitness of at most 0.5. For C34U C46G G58C C60U C66G, the yeast fitness was at most 0.5. U35C A42C G50A gave a yeast fitness of at most 0.5. U35G A57C A70C gave a yeast fitness of at most 0.5. With C34U C46G A69U the yeast fitness was 0.576. U35C A43U gave a yeast fitness of 0.971. U35C A43G showed a yeast fitness of 0.783. Variant U35C A43C has a yeast fitness of 0.927. Work on U35C G39A U53A yielded a yeast fitness of 0.567. Variant U35C G51U has a yeast fitness of 0.527. A36G A37U C66A A69U showed a yeast fitness of at most 0.5. With A36U A40U A45G G58C the yeast fitness was 0.565. For U35G G38C G63A, the yeast fitness was at most 0.5. C34U C46U U64A showed a yeast fitness of 0.642.
